Published values from different studies.

SMILES	tested on	test	test system	setting	endpoint	value
Cc1ccc(N(CC2=NCCN2)c2cccc(O)c2)cc1	Plasmodium falciparum	parasite growth	K1	drug-resistant strain, blood stage	IC50	189000 nM
CC(C)C[C@H](NC(=O)[C@H](CC(C)C)NC(=O)[C@H](CCCCN)NC(=O)[C@H](CCCCN)NC(=O)[C@H](CC(C)C)NC(=O)[C@H](CC(C)C)NC(=O)[C@H](CCCCN)NC(=O)[C@H](CCCCN)NC(=O)[C@H](CCC(=O)O)NC(=O)[C@H](CC(C)C)NC(=O)[C@H](CCCCN)NC(=O)[C@H](CCCCN)NC(=O)[C@H](CC(C)C)NC(=O)[C@@H](N)CC(C)C)C(N)=O	HCCC9810	cell growth or viability, CCK-8	–	–	IC50	325000 nM
N=C(CC(O)c1cc2c(F)cc(F)cc2c2cc(C(F)(F)F)ccc12)NCc1ccc(F)cc1 (stereo not shown)	Plasmodium falciparum	parasite growth, ELISA	3D7	72 h, blood stage	IC50	1110 nM
COc1ccc2cc1Oc1ccc(cc1)C[C@H]1c3c(cc4c(c3Oc3cc5c(cc3OC)CCN(C)[C@@H]5C2)OCO4)CCN1C	Plasmodium falciparum	parasite growth	K1	drug-resistant strain, blood stage	IC50	91.4 nM
COc1cc(NC(=N)CC(O)c2cc3c(F)cc(F)cc3c3cc(C(F)(F)F)ccc23)ccc1Br (stereo not shown)	Plasmodium falciparum	parasite growth, ELISA	3D7	72 h, blood stage	IC50	13.6 nM
CC(=O)N[C@H]1[C@@H](O[C@@H]2O[C@H](C[C@@H](O)[C@H]3O[C@@H](n4ccc(=O)[nH]c4=O)[C@H](O)[C@@H]3O)[C@H](O)[C@H](O)[C@H]2NC(=O)/C=C/CCCCCCCCCC(C)C)O[C@H](CO)[C@@H](O)[C@@H]1O	MDA-MB-453	cell growth or viability, WST-1	–	–	IC50	160 nM
N=C(CC(O)c1cc2c(F)cc(F)cc2c2cc(C(F)(F)F)ccc12)Nc1nc2ccccc2[nH]1 (stereo not shown)	Plasmodium falciparum	parasite growth, ELISA	3D7	72 h, blood stage	IC50	5590 nM
CCN1CCN(Cc2ccc(Nc3nc4ccc(Oc5ccnc(NC(=O)C6CCN(C)CC6)c5)cc4n3C)cc2C(F)(F)F)CC1	Plasmodium falciparum	parasite growth, SYBR Green	DD2	blood stage	EC50	116 nM
CC(C)C[C@H](NC(=O)[C@H](CC(C)C)NC(=O)[C@H](CCCCN)NC(=O)[C@H](CCCCN)NC(=O)[C@H](CC(C)C)NC(=O)[C@H](CC(C)C)NC(=O)[C@H](CCCCN)NC(=O)[C@H](CCCCN)NC(=O)[C@H](CC(C)C)NC(=O)[C@H](CC(C)C)NC(=O)[C@H](CCCCN)NC(=O)[C@H](CCCCN)NC(=O)[C@H](CCC(=O)O)NC(=O)[C@@H](N)CC(C)C)C(N)=O	HCCC9810	cell growth or viability, CCK-8	–	–	IC50	6960 nM
CO[C@H]1/C=C/O[C@@]2(C)Oc3c(C)c(O)c4c(O)c(c(/C=N/N5CCN(C6CCCC6)CC5)c(O)c4c3C2=O)NC(=O)/C(C)=C\C=C\[C@H](C)[C@H](O)[C@@H](C)[C@@H](O)[C@@H](C)[C@H](OC(C)=O)[C@@H]1C	Plasmodium falciparum	parasite growth	DD2	drug-resistant strain, blood stage	IC50	1980 nM
